Source: PubChem BioAssay (several laboratories)
Compounds with a hit are over-represented: about 4.2% of the library has one in this group of screens.
UPR XBP1 act: activators of adaptive arm of unfolded protein response (XBP1); activation, % at 20 µM; CHO-XBP1 luciferase reporter, IRE1-XBP1 UPR activation, luminescence; percent of tunicamycin response, DMSO as zero; actives 0.33% (n = 330,000);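 active = versus positive control, 20 µM dose yields 30% or more activation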;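 also: 100% = tunicamycin at 10 µg/mL and 0% = DMSO only wells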
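Assay system: IRE1-XBP1 luciferase reporter CHO line. Input: 1000 cells/well. Buffer or medium: F12 with 10% serum. Doses: 20 µM, 1% DMSO. Times: overnight seeding at 37 °C, 6 h compound treatment at 37 °C. Technique: Steady-Glo luciferase glow luminescence, 10 min after reagent addition.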
CHOP inh: inhibitors of CHOP induction in ER stress response | CHO-K1 CHOP-promoter luciferase, tunicamycin-induced, 15-18 h | inhibition, % at 10 µM | actives 3.8% (n = 220,000) | AID 2732;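 active = compounds that reduced the stress-induced luciferase reporter signal by more than about 70% of percent inhibition, limit read from the data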;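 also: 0% = tunicamycin plus vehicle and 100% = wells without tunicamycin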
Lipid droplet: hepatic lipid droplet formation modulation; AML12 mouse hepatocytes, oleate lipid droplets, BODIPY imaging; inhibition, % at 6.5 µM; actives 0.4% (n = 240,000); AID 1656;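 active = lipid droplet intensity inhibited by at least 50%, with more than 500 cells counted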
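Assay system: AML12 mouse liver cells | Compound: 6.5 µM single-point dosing | Schedule: Overnight exposure | Technique: Fluorescence imaging, 20x objective, two fields per well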
ANO1 activ: activates or potentiates the mouse TMEM16A chloride channel; Q8BHY3; B-score at 10 µM; actives 0.3% (n = 340,000); HEK293 TMEM16A/YFP-H148Q/I152L, iodide quench fluorescence; active compounds read low;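 active = fluorescence-ratio B-score plate-corrected deviation score at least 3 library SD below zero, with starting fluorescence score within 5 deviations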;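 also: channel opened by trigger with iodide after compound preincubation; score built on the fluorescence ratio of max minus min over baseline; more negative score means more quench and so TMEM16A activation or potentiation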
Target sequence (Q8BHY3 whole entry, looked up): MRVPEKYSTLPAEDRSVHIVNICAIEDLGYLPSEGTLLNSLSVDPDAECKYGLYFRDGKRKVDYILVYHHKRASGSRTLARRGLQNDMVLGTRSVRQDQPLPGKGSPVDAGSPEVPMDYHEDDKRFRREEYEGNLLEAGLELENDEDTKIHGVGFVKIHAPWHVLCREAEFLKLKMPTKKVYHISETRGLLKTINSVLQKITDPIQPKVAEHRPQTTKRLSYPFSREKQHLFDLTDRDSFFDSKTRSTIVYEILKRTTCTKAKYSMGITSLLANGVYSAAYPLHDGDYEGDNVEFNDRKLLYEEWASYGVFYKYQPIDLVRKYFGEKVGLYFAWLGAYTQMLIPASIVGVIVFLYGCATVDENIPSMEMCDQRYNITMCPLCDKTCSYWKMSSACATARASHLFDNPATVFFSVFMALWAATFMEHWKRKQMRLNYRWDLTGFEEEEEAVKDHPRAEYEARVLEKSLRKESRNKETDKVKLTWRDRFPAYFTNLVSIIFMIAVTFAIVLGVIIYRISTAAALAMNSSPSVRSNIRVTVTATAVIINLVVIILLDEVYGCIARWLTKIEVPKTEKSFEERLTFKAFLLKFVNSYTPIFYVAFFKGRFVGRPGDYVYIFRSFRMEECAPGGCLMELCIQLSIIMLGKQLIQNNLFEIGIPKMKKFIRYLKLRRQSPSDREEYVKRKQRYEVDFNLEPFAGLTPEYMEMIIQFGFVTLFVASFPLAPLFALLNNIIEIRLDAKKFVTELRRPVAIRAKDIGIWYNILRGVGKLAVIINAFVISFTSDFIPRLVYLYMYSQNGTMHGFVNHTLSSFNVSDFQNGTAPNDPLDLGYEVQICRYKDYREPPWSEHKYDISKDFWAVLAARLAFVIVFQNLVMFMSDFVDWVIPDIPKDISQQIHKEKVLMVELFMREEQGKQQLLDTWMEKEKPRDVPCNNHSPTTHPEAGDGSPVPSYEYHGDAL
TMEM16A inh: inhibitors of mouse TMEM16A calcium-activated chloride channel; HEK293 TMEM16A/YFP iodide influx fluorescence, ionomycin; Q8BHY3; actives 1.2% (n = 310,000); normalized B-score (activity score, 25-100; higher = stronger inhibition) at 10 µM; AID 588511;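 active = ratio plate-corrected score three or more library SD toward inhibition, starting fluorescence score within five deviations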;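 also: score derived from kinetic fluorescence span divided by baseline fluorescence per well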
UPR CHOP act: apoptotic UPR (CHOP) activation; CHO-CHOP luciferase reporter, luminescence; percent of tunicamycin response over DMSO baseline; activation, % at 10 µM; actives 0.34% (n = 330,000); AID 449763;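 active = at 10 µM dose, activation of 40% or more, normalized to positive control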;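 also: 100% = tunicamycin at 10 µg/mL and 0% = DMSO alone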
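Assay system: CHO cells with stable CHOP pathway luciferase reporter; Buffer or medium: F12 plus 10% serum; Times: 16-18 h cell attachment, then 6 h compound exposure, 37 °C; Signal: luciferase luminescence; Read-out basis: percent activation relative to tunicamycin control; Control set: tunicamycin high control, DMSO low control.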
The depositor's hits bear a star; i = inactive; x = no result given.

SMILES	UPR XBP1 act	CHOP inh	Lipid droplet	ANO1 activ	TMEM16A inh	UPR CHOP act
CCOC(=O)N1CCN(Cc2cc(=O)oc3cc4c(cc23)CCC4)CC1	4	-3	x	-14*	i	-2
Cc1ccccc1NC(=O)C[n+]1cc(-c2ccccc2)n2c1CCC2	2	9	2	i	i	2
COc1cccc(/C=N/NC(=O)c2cc3cc([N+](=O)[O-])ccc3s2)c1O	x	100*	3	i	i	x
O=C(Cn1cc(C(F)(F)F)cc(Cl)c1=O)NCCc1ccc(Cl)cc1Cl	-3	74*	-20	i	i	-1
COc1cc(NS(=O)(=O)c2ccc(Nc3nc(-c4ccccc4)cs3)cc2)nc(OC)n1	x	90*	-23	i	i	x
O=[N+]([O-])c1ccc(-c2cnc(SC(c3ccccc3)c3ccccc3)[nH]2)cc1	6	73*	7	i	i	2
CCCCNC(=O)Cn1c(=O)oc2cc(S(=O)(=O)N3CC(C)CC(C)C3)ccc21 (stereo not given)	0	94*	x	i	i	-2
COc1ccc(NC(=O)CSc2nnc(-c3ccncc3)o2)c([N+](=O)[O-])c1	-2	x	4	i	i	1
O=C(c1ccc(Cl)cc1)C(CN1CCCCC1)c1ccccc1 (stereo not given)	-8	x	-16	i	i	203*
COc1ccc(C(=O)COC(=O)C(CCSC)NC(=O)COc2ccccc2)cc1 (stereo not given)	1	x	x	i	i	0
COc1ccc(Cc2nnc(N/N=C/c3ccc(O)cc3)[nH]c2=O)cc1OC	-1	84*	9	i	i	-1
CCOC(=O)C1(CCc2ccccc2)CCN(Cc2ccc(O)cc2)CC1	1	-17	-4	i	i	2
O=C(Nc1ccccc1)c1ccccc1OCC(O)CN1C(=O)c2ccccc2S1(=O)=O (stereo not given)	-1	-15	x	i	100*	6
CN(C)c1ccc(-c2c(-c3ccc4c(c3)OCO4)noc2-c2ccsc2)cn1	2	x	4	i	i	5
S=c1[nH]nc(-c2ccncc2)n1/N=C/c1cn(-c2ccccc2)nc1-c1ccc(Cl)cc1	8	91*	-28	i	i	2
CCOC(=O)N1CCN(c2nc(-c3cccc(OC)c3)cc(C(F)(F)F)n2)CC1	2	60	x	i	i	1
COc1ccc(CC(=O)Nc2nn(C)c3nc4c(C)cccc4cc23)cc1	3	81*	19	i	i	2
O=C(Nc1ccc(F)c(Cl)c1)c1ccccc1	8	x	x	i	i	5
Cc1cc(C)cc(NC(=O)CC2Oc3ccc(C)cc3NC2=O)c1 (stereo not given)	-4	x	-28	i	i	-1
C=CCN1C(=O)/C(=C/C=C2/N(CC)c3ccc(S(=O)(=O)N(C)C)cc3N2CC)SC1=S	-2	-9	35	i	i	-3
CSCCC1NC2(C(=O)Nc3c(Cl)cccc32)[C@@H]2C(=O)N(C3CCCC3)C(=O)[C@H]12 (stereo not given in full)	-3	15	x	i	i	-1
CCOC(=O)c1sc2nc3c(SCCC(=O)O)cc(C(=O)c4cc(OC)ccc4O)cn3c(=O)c2c1C	x	102*	9	i	x	x
Cc1ccc2nc(-c3ccc(NC(=O)CCN4C(=O)c5ccccc5C4=O)cc3)sc2c1	4	45	-4	i	i	4
Cc1ccc(/C=N/Nc2nncc(-c3ccccc3)n2)o1	-3	-1	-12	i	i	3
COCCCNC(=O)c1c(-c2ccccc2)noc1C	3	-7	x	x	i	-2
CC(C)c1ccc(-c2nc(N3CCCCC3)[nH]c(=O)c2C#N)cc1	2	30	-4	i	i	0
CC(Nc1ccc(Br)cn1)c1cc(Cl)ccc1O (stereo not given)	x	77*	-2	i	x	x
